# Screening results from PubChem BioAssay.
# The list is not random: actives were taken first. Their share in the collection is about 1.8%.
# SIAE inh = blocks human sialic acid acetylesterase. Q9HAT2. SIAE FP-Rh probe binding, fluorescence polarization. inhibition, % at 9.66 µM. hit rate 0.69% among 370,000;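 active means inhibition above a cutoff: mean of compounds within the control limits plus 3 SD of those, cut at about 17% in these data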;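 further: 0% = plate median of compound wells and 100% = probe without SIAE protein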
# Target sequence (Q9HAT2 whole entry, looked up): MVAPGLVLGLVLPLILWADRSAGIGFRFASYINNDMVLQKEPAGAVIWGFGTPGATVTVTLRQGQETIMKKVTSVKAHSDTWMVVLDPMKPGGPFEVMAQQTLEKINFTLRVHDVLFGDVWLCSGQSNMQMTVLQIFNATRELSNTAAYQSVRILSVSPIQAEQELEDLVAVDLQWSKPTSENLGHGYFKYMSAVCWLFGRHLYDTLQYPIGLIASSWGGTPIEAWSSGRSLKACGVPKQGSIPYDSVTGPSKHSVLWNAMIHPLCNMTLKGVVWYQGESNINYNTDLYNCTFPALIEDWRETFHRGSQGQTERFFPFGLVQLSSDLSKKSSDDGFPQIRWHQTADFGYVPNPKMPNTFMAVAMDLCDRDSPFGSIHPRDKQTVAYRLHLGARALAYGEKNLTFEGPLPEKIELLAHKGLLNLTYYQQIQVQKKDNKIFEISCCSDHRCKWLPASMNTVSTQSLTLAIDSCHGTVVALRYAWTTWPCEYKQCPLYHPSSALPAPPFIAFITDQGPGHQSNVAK
# ABHD4 inh = ABHD4 (mouse) inhibition, primary FP screen. Q8VD66. purified mABHD4, FP-Rh probe fluorescence polarization. inhibition, % at 8.92 µM. hit rate 0.54% among 370,000. AID 720543;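 active means inhibition exceeding the mean over every tested compound plus 3 SD, cut at about 30% in these data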;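 further: 0% = plate median of compound wells and 100% = S159A mutant with DMSO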
#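 Test system: mABHD4 protein | Buffer or medium: HEPES pH 7.0 buffer, 150 mM NaCl, 0.01% Pluronic F-127 | Probe or stimulus: FP-Rh fluorescent activity-based probe, added after compound pre-incubation | Timing: Pre-incubation 45 min, probe exposure 60 min, at 25 °C | Technique: Fluorescence polarization, excitation 525 nm, emission 598 nm, BODIPY TMR filters | Repeats: Single well per compound (singlicate)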
# TCR-CD3 inh = human TCR-CD3 binding inhibition | inhibition, % at 9.4 µM | TAMRA-labeled TCR probe fluorescence, biochemical | hit rate 0.37% among 360,000; in the data active means inhibition above about 19%;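 further: recombinant mutant TCR 2C K166C tagged with TAMRA read by polarization; 0% = receptor in buffer alone and 100% = receptor with positive control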
# HTRA1 inhibitor = inhibitors of human serine peptidase HTRA1; recombinant HTRA1, FP-rhodamine activity-based probe, fluorescence polarization; inhibition, % at 5.96 µM; hit rate 0.5% among 340,000; AID 504803; in the data active means inhibition above about 36%;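 further: 0% = enzyme with DMSO and 100% = wells lacking enzyme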
# PME-1 inh = blocks human protein phosphatase methylesterase 1; Q9Y570; recombinant PME-1, FP-Rh probe fluorescence polarization; inhibition, % at 5.9 µM; hit rate 0.53% among 320,000;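 active means inhibition above the campaign mean of all compounds plus 3 SD, cut at about 26% in these data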;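 further: competitive labeling of PME-1 active site by serine hydrolase directed probe; 0% = PME-1 with DMSO and 100% = wells lacking PME-1 enzyme; inhibitors block probe labeling so polarization falls and inhibition rises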
# Fam108B inh = Fam108B inhibition, counter-screen for RBBP9 inhibitors | recombinant Fam108B, FP-Rh probe fluorescence polarization | inhibition, % at 9.51 µM | hit rate 0.33% among 300,000;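 active means inhibition above the screen mean inhibition plus 3 SD, computed separately per campaign, cut at about 18% in these data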;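 further: inhibitors lower polarization as less probe binds the enzyme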
# mABHD4 conf = confirmation of mouse ABHD4 inhibitors; purified mABHD4, FP-Rh probe fluorescence polarization; hit rate 55% among 1,800; shares compounds with ABHD4 inh; AID 720658; inhibition, % at 8.92 µM;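 active means mean inhibition across replicates above the hit cutoff set in the primary screen, cut at about 30% in these data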;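 further: 0% = wild-type ABHD4 with DMSO and 100% = catalytically dead S159A mutant with DMSO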
# The depositor's hits bear a star; . = no result shown; ! = repeats disagree.
SMILES,SIAE inh,ABHD4 inh,TCR-CD3 inh,HTRA1 inhibitor,PME-1 inh,Fam108B inh,mABHD4 conf
CN(CCCOC(=O)c1cc2ccccc2o1)C1CN(Cc2cn(Cc3ccc([N+](=O)[O-])cc3)nn2)S(=O)(=O)C1 (configuration not stated),-3,-1,.,.,.,.,.
COc1ccc(NC(=O)c2sc(NC(=O)COc3ccccc3)nc2C)cc1,-9,50*,-1,-5,-7,6,60*
O=C(O)CC1NC(=S)N(c2ccccc2)C1=O (configuration not stated),-5,-1,7,-5,2,-1,.
CC(CN1CCN(Cc2ccccc2)CC1)c1ccccc1 (configuration not stated),1,30*,-7,-3,-6,-2,6
CCN=C1NC(c2ccc(C(F)(F)F)cc2)C(C(=O)OC)=C(C)N1Cc1cccc(C(F)(F)F)c1 (configuration not stated),4,20,1,.,.,.,.
O=C(C=Cc1ccccc1)c1ccc([N+](=O)[O-])cc1,2,5,4,-10,.,.,.
c1nc(NCC2CCCCO2)c2cc(-c3ccc4c(c3)OCO4)ccc2n1 (configuration not stated),-7,-3,.,.,.,.,.
C=CCN1[C@H](C)COc2cc(N3CCCC3)ccc2S1(=O)=O,-1,4,.,.,.,.,.
CCC(C)Sc1cc(-c2nc3ccc(C)cn3c2NCc2ccccc2)ccc1OC (configuration not stated),10,43*,2,14,14,9,36*
COC(=O)[C@]12C[C@H](CC(=O)NCc3cccc(C(F)(F)F)c3)C(=O)N(Cc3ccco3)C1=C[C@H](C1CCCC1)O[C@@H]2C,-5,-12,.,.,.,.,.
CC1=NN(Cc2ccccc2)C(=O)C1C(c1ccccc1)C(C#N)C#N (configuration not stated),8,53*,6,3,3,5,-10
COc1cc(N(C(C)=O)c2ccc(O)c(C(=O)O)c2)c2ncccc2c1,13,31*,15,16,.,.,47*
CC(=O)OCCCNc1cc(SCc2ccco2)c2nonc2c1[N+](=O)[O-],13,49*,13,8,-1,11,11
CC(C)(C)CC(C)(C)c1ccc(OCCOCC[N+](C)(C)Cc2ccccc2)cc1,2,36*,3,16,7,1,44*
CCOc1cc(OCC)cc(C(=O)N2CCC[C@H]2C(=O)N2CCC[C@H]2C(=O)NCc2ccncc2)c1,-4,-5,7,.,.,.,.
CC1CC(C)C(=O)C(C(CC2CC(=O)NC(=O)C2)OC(=O)CC(=O)c2ccccc2)C1 (configuration not stated),0,60*,1,2,.,.,15
CCCCNc1c(-c2ccc(OC)c(SC3CCCCC3)c2)nc2ccc(C)cn12,3,33*!,-4,-1,.,.,37*
COc1cccc(C2CC(c3ccc(NS(C)(=O)=O)cc3)=NN2C(=O)c2ccccc2)c1OC (configuration not stated),6,44*,1,-10,0,2,55*
Cc1cc(C)cc(NC(=O)Cn2cc3c(n2)CCCCC3)c1,.,.,.,.,2,-1,.
C=CCNC(=O)c1ccsc1N,8,21,16,.,.,.,.
COc1ccc2c(/C=N/Nc3ccc(C(=O)O)cc3)c[nH]c2c1,-5,50*,5,3,23,5,36*
CC(=O)Nc1ccc(Nc2ccc3c4c(cc(=O)n3C)-c3ccccc3C(=O)c24)cc1,4,16,1,21,4,5,.
O=S(=O)(Nc1c(S(=O)(=O)c2ccccc2)c2nc3ccccc3nc2n1C1CCCCC1)c1ccccc1,6,11,-1,13,-10,3,.
Cc1ccc(-n2c(SCC(=O)Nc3ccccc3-c3ccccc3)nnc2-c2ccco2)cc1,-3,-1,.,.,.,.,.
COCc1cc(CN2CCCC2)c(O)c2ncccc12,4,10,3,18,0,5,.
SMILES,SIAE inh,ABHD4 inh,TCR-CD3 inh,HTRA1 inhibitor,PME-1 inh,Fam108B inh,mABHD4 conf
Nc1ccc(C(=O)Nc2ccc3c(O)cc(S(=O)(=O)O)cc3c2)cc1,-16,36*,7,6,.,.,25
CC(C)CN(/C=N/c1sc2c(c1C#N)CCCCC2)CC(C)C,5,11,4,-8,-1,-2,.
CC(C)(C)NC(=O)C(c1ccc(C#N)cc1)n1c(=O)c(-c2cc3ccccc3[nH]2)nc2ccccc21 (configuration not stated),-23,-27,-4,.,.,.,.
Cc1ccc(C)c(NC(=O)c2cccc3c2-c2ccccc2C3=O)c1,-3,-1,.,.,.,.,.
Cc1ccc2nc(NC(=O)C3CCN(C(=O)c4ccc(F)cc4)CC3)sc2c1,-7,-9,-2,-11,-5,0,.
COc1cc(/C=C2\N=C3CCCCCN3C2=O)ccc1O,4,8,-6,0,4,0,.
COc1ccc(C2NC(=O)NC3=C2C(=O)CCC3)cc1 (configuration not stated),0,6,-5,2,-2,-2,.
CC(/C=N/Nc1nc2ccccc2[nH]1)=C\c1ccccc1,11,42*,-3,13,-103,4,44*
O=C(NN=C1CCCC1)c1cc(Br)ccc1O,5,12,5,5,-6,8,.
O=[N+]([O-])c1ccccc1C(=Nc1ccccc1)c1c(O)cc(O)cc1O,9,30*,-1,4,.,.,3
O=c1c2cc3cc(Cl)ccc3nc2ncn1CCc1c[nH]c2ccccc12,-27,-6,.,.,.,.,.
Cc1ccc(Nc2nc(-c3ccc(O)c(O)c3)cs2)nc1,13,42*,13,.,.,.,53*
CCC(C)c1ccccc1NC(=O)COC(=O)c1ccc(C)c(NC(=O)c2ccco2)c1 (configuration not stated),-4,49*,5,-20,6,-3,-10
COc1ccc(/C=N/NC(=S)Nc2ccccc2[N+](=O)[O-])cc1O,-1,44*,8,16,35*,16,24
O=C(Nc1ccc([N+](=O)[O-])cc1)C(=O)Nc1cccc(C(=O)O)c1,-2,30*,-1,0,2,-4,26
COc1ccc(S[C@]2(C(=O)N3CCOCC3)CC(=O)N(c3ccccc3)[C@@H]2c2ccc(OC)cc2)cc1,1,5,.,.,.,.,.
CC(C)[C@H]1COc2c3ccccc3nn21,5,-4,.,.,.,.,.
O=C(c1cn(-c2ccccc2)nc1-c1cccnc1)N1CCN(S(=O)(=O)c2ccc(Cl)cc2)CC1,-4,7,6,4,.,.,.
O=C(NCCCO)c1ccc2nc(-c3ccco3)c(-c3ccco3)nc2c1,9,37*,9,9,.,.,4
CCn1nc(C)c(CN2CCCC(CNS(=O)(=O)c3ccc(OC)cc3)C2)c1C (configuration not stated),6,-14,5,2,-2,3,.
COc1ccc2c(c1)c1ccc3c(c1n2C)C(=O)C=CC3=O,-23,67*,7,23,.,.,68*
CCC/C=N/Nc1nc2ccccc2s1,7,50*,-9,28,7,-1,17
Cc1cc(-c2nc3cccnc3s2)ccc1NS(=O)(=O)c1cccs1,-4,46*,-1,-13,4,0,-2
COc1cc(Cl)cc(C(c2c(C(=O)O)[nH]c3ccccc23)c2c(C(=O)O)[nH]c3ccccc23)c1O,7,43*,12,2,-2,6,55*
